# Reference: ChEMBL document CHEMBL2040727, “Substituted thiazoles VI. Synthesis and antitumor activity of new 2-acetamido- and 2 or 3-propanamido-thiazole analogs” (2012)
# Tested on: OVCAR-5
# Experiment: Growth inhibition of human OVCAR5 cells at 10 uM after 48 hrs by coulter counter analysis
# Assay type: functional
# Conditions: OVCAR-5, 48 h, read-out: GI
# Method in brief: (§1)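 Single-dose NCI 60-line panel screen of test compounds. Cells grown in RPMI 1640 with 10% FBS. Compounds dissolved in DMSO, then diluted in phosphate buffer saline (final DMSO below 1%). Wells run in duplicate at 6 × 10⁴ cells/ml. Controls held PBS and DMSO at matching dilutions. Incubation 48 h at 37 °C under humidified 5% CO2. Cells diluted tenfold in saline and counted by Coulter counter. Percent growth inhibition taken from mean-graph of treated-cell growth.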
row,SMILES,inhibition of growth at 10 µM [%]
1,Cc1cnc(NC(=O)CN2CCN(c3ccccc3)CC2)s1,< 10

# Tested on: MCF7
# Experiment: Growth inhibition of human MCF7 cells at 10 uM after 48 hrs by coulter counter analysis
# Assay type: functional
# Conditions: MCF7, 48 h, read-out: GI
# Method in brief: as §1
row,SMILES,inhibition of growth at 10 µM [%]
1,Cc1cnc(NC(=O)CN2CCN(c3ccccc3)CC2)s1,< 10

# Tested on: SR
# Experiment: Growth inhibition of human SR cells at 10 uM after 48 hrs by coulter counter analysis
# Assay type: functional
# Conditions: read-out: GI
# Method in brief: (§2)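 Single-dose screen in the NCI 60 cell line panel. Cells grown in RPMI 1640 with 10% FBS. Compounds dissolved in DMSO and diluted in phosphate buffered saline, final DMSO under 1%. Duplicate wells seeded from culture at 6 × 10⁴ cells/ml. Incubated 48 h at 37 °C, humidified, 5% CO2. Cells diluted tenfold in saline and Coulter-counted. Percent growth inhibition computed against PBS/DMSO controls.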
row,SMILES,inhibition of growth at 10 µM [%]
1,Cc1cnc(NC(=O)CN2CCN(c3ccccc3)CC2)s1,< 10

# Tested on: UACC-62
# Experiment: Growth inhibition of human UACC62 cells at 10 uM after 48 hrs by coulter counter analysis
# Assay type: functional
# Conditions: UACC-62, 48 h, read-out: GI
# Method in brief: as §2
row,SMILES,inhibition of growth at 10 µM [%]
1,Cc1cnc(NC(=O)CN2CCN(c3ccccc3)CC2)s1,< 10

# Tested on: SF-295
# Experiment: Growth inhibition of human SF295 cells at 10 uM after 48 hrs by coulter counter analysis
# Assay type: functional
# Conditions: SF-295, 48 h, read-out: GI
# Method in brief: as §1
row,SMILES,inhibition of growth at 10 µM [%]
1,Cc1cnc(NC(=O)CN2CCN(c3ccccc3)CC2)s1,< 10

# Tested on: HOP-92
# Experiment: Growth inhibition of human HOP92 cells at 10 uM after 48 hrs by coulter counter analysis
# Assay type: functional
# Conditions: HOP-92, 48 h, read-out: GI
# Method in brief: as §1
row,SMILES,inhibition of growth at 10 µM [%]
1,Cc1cnc(NC(=O)CN2CCN(c3ccccc3)CC2)s1,< 10

# Tested on: M14
# Experiment: Growth inhibition of human M14 cells at 10 uM after 48 hrs by coulter counter analysis
# Assay type: functional
# Conditions: M14, 48 h, read-out: GI
# Method in brief: as §1
row,SMILES,inhibition of growth at 10 µM [%]
1,Cc1cnc(NC(=O)CN2CCN(c3ccccc3)CC2)s1,< 10

# Tested on: T47D
# Experiment: Growth inhibition of human T47D cells at 10 uM after 48 hrs by coulter counter analysis
# Assay type: functional
# Conditions: read-out: GI
# Method in brief: as §2
row,SMILES,inhibition of growth at 10 µM [%]
1,Cc1cnc(NC(=O)CN2CCN(c3ccccc3)CC2)s1,< 10

# Tested on: NCI-H322M
# Experiment: Growth inhibition of human NCI-H322M cells at 10 uM after 48 hrs by coulter counter analysis
# Assay type: functional
# Conditions: read-out: GI
# Method in brief: as §1
row,SMILES,inhibition of growth at 10 µM [%]
1,Cc1cnc(NC(=O)CN2CCN(c3ccccc3)CC2)s1,< 10

# Tested on: BT-549
# Experiment: Growth inhibition of human BT549 cells at 10 uM after 48 hrs by coulter counter analysis
# Assay type: functional
# Conditions: BT-549, 48 h, read-out: GI
# Method in brief: as §1
row,SMILES,inhibition of growth at 10 µM [%]
1,Cc1cnc(NC(=O)CN2CCN(c3ccccc3)CC2)s1,< 10

# Tested on: NCI-H522
# Experiment: Growth inhibition of human NCI-H522 cells at 10 uM after 48 hrs by coulter counter analysis
# Assay type: functional
# Conditions: NCI-H522, 48 h, read-out: GI
# Method in brief: as §1
row,SMILES,inhibition of growth at 10 µM [%]
1,Cc1cnc(NC(=O)CN2CCN(c3ccccc3)CC2)s1,< 10

# Tested on: NCI-H226
# Experiment: Growth inhibition of human NCI-H226 cells at 10 uM after 48 hrs by coulter counter analysis
# Assay type: functional
# Conditions: NCI-H226, 48 h, read-out: GI
# Method in brief: as §1
row,SMILES,inhibition of growth at 10 µM [%]
1,Cc1cnc(NC(=O)CN2CCN(c3ccccc3)CC2)s1,< 10

# Tested on: UO-31
# Experiment: Growth inhibition of human UO31 cells at 10 uM after 48 hrs by coulter counter analysis
# Assay type: functional
# Conditions: UO-31, 48 h, read-out: GI
# Method in brief: as §2
row,SMILES,inhibition of growth at 10 µM [%]
1,Cc1cnc(NC(=O)CN2CCN(c3ccccc3)CC2)s1,13.1

# Tested on: MDA-MB-468
# Experiment: Growth inhibition of human MDA-MB-468 cells at 10 uM after 48 hrs by coulter counter analysis
# Assay type: functional
# Conditions: MDA-MB-468, 48 h, read-out: GI
# Method in brief: as §1
row,SMILES,inhibition of growth at 10 µM [%]
1,Cc1cnc(NC(=O)CN2CCN(c3ccccc3)CC2)s1,< 10

# Tested on: OVCAR-4
# Experiment: Growth inhibition of human OVCAR4 cells at 10 uM after 48 hrs by coulter counter analysis
# Assay type: functional
# Conditions: OVCAR-4, 48 h, read-out: GI
# Method in brief: as §1
row,SMILES,inhibition of growth at 10 µM [%]
1,Cc1cnc(NC(=O)CN2CCN(c3ccccc3)CC2)s1,< 10

# Tested on: SN12C
# Experiment: Growth inhibition of human SN12C cells at 10 uM after 48 hrs by coulter counter analysis
# Assay type: functional
# Conditions: read-out: GI
# Method in brief: as §1
row,SMILES,inhibition of growth at 10 µM [%]
1,Cc1cnc(NC(=O)CN2CCN(c3ccccc3)CC2)s1,< 10

# Tested on: MDA-MB-231
# Experiment: Growth inhibition of human MDA-MB-231 cells at 10 uM after 48 hrs by coulter counter analysis
# Assay type: functional
# Conditions: MDA-MB-231, 48 h, read-out: GI
# Method in brief: as §1
row,SMILES,inhibition of growth at 10 µM [%]
1,Cc1cnc(NC(=O)CN2CCN(c3ccccc3)CC2)s1,< 10

# Tested on: OVCAR-8
# Experiment: Growth inhibition of human OVCAR8 cells at 10 uM after 48 hrs by coulter counter analysis
# Assay type: functional
# Conditions: OVCAR-8, 48 h, read-out: GI
# Method in brief: as §1
row,SMILES,inhibition of growth at 10 µM [%]
1,Cc1cnc(NC(=O)CN2CCN(c3ccccc3)CC2)s1,< 10

# Tested on: OVCAR-3
# Experiment: Growth inhibition of human OVCAR3 cells at 10 uM after 48 hrs by coulter counter analysis
# Assay type: functional
# Conditions: OVCAR-3, 48 h, read-out: GI
# Method in brief: as §1
row,SMILES,inhibition of growth at 10 µM [%]
1,Cc1cnc(NC(=O)CN2CCN(c3ccccc3)CC2)s1,< 10

# Tested on: not listed separately
# Experiment: Growth inhibition of human NCI-ADR-RES cells at 10 uM after 48 hrs by coulter counter analysis
# Assay type: functional
# Conditions: read-out: GI
# Method in brief: as §1
row,SMILES,inhibition of growth at 10 µM [%]
1,Cc1cnc(NC(=O)CN2CCN(c3ccccc3)CC2)s1,< 10

# Tested on: Malme-3M
# Experiment: Growth inhibition of human MALME-3M cells at 10 uM after 48 hrs by coulter counter analysis
# Assay type: functional
# Conditions: read-out: GI
# Method in brief: as §1
row,SMILES,inhibition of growth at 10 µM [%]
1,Cc1cnc(NC(=O)CN2CCN(c3ccccc3)CC2)s1,< 10

# Tested on: COLO 205
# Experiment: Growth inhibition of human COLO205 cells at 10 uM after 48 hrs by coulter counter analysis
# Assay type: functional
# Conditions: COLO 205, 48 h, read-out: GI
# Method in brief: as §1
row,SMILES,inhibition of growth at 10 µM [%]
1,Cc1cnc(NC(=O)CN2CCN(c3ccccc3)CC2)s1,< 10

# Tested on: IGROV-1
# Experiment: Growth inhibition of human IGROV1 cells at 10 uM after 48 hrs by coulter counter analysis
# Assay type: functional
# Conditions: IGROV-1, 48 h, read-out: GI
# Method in brief: as §1
row,SMILES,inhibition of growth at 10 µM [%]
1,Cc1cnc(NC(=O)CN2CCN(c3ccccc3)CC2)s1,< 10

# Tested on: KM12
# Experiment: Growth inhibition of human KM12 cells at 10 uM after 48 hrs by coulter counter analysis
# Assay type: functional
# Conditions: KM12, 48 h, read-out: GI
# Method in brief: as §1
row,SMILES,inhibition of growth at 10 µM [%]
1,Cc1cnc(NC(=O)CN2CCN(c3ccccc3)CC2)s1,< 10

# Tested on: LOX IMVI
# Experiment: Growth inhibition of human LOXIMVI cells at 10 uM after 48 hrs by coulter counter analysis
# Assay type: functional
# Conditions: read-out: GI
# Method in brief: as §1
row,SMILES,inhibition of growth at 10 µM [%]
1,Cc1cnc(NC(=O)CN2CCN(c3ccccc3)CC2)s1,< 10

# Tested on: RPMI-8226
# Experiment: Growth inhibition of human RPMI8226 cells at 10 uM after 48 hrs by coulter counter analysis
# Assay type: functional
# Conditions: RPMI-8226, 48 h, read-out: GI
# Method in brief: as §1
row,SMILES,inhibition of growth at 10 µM [%]
1,Cc1cnc(NC(=O)CN2CCN(c3ccccc3)CC2)s1,< 10

# Tested on: SK-MEL-5
# Experiment: Growth inhibition of human SK-MEL-5 cells at 10 uM after 48 hrs by coulter counter analysis
# Assay type: functional
# Conditions: SK-MEL-5, 48 h, read-out: GI
# Method in brief: as §1
row,SMILES,inhibition of growth at 10 µM [%]
1,Cc1cnc(NC(=O)CN2CCN(c3ccccc3)CC2)s1,< 10

# Tested on: MDA-MB-435
# Experiment: Growth inhibition of human MDA-MB-435 cells at 10 uM after 48 hrs by coulter counter analysis
# Assay type: functional
# Conditions: MDA-MB-435, 48 h, read-out: GI
# Method in brief: as §1
row,SMILES,inhibition of growth at 10 µM [%]
1,Cc1cnc(NC(=O)CN2CCN(c3ccccc3)CC2)s1,< 10

# Tested on: SK-MEL-2
# Experiment: Growth inhibition of human SK-MEL-2 cells at 10 uM after 48 hrs by coulter counter analysis
# Assay type: functional
# Conditions: SK-MEL-2, 48 h, read-out: GI
# Method in brief: as §1
row,SMILES,inhibition of growth at 10 µM [%]
1,Cc1cnc(NC(=O)CN2CCN(c3ccccc3)CC2)s1,< 10

# Tested on: ACHN
# Experiment: Growth inhibition of human ACHN cells at 10 uM after 48 hrs by coulter counter analysis
# Assay type: functional
# Conditions: read-out: GI
# Method in brief: as §1
row,SMILES,inhibition of growth at 10 µM [%]
1,Cc1cnc(NC(=O)CN2CCN(c3ccccc3)CC2)s1,< 10

# Tested on: SF-268
# Experiment: Growth inhibition of human SF268 cells at 10 uM after 48 hrs by coulter counter analysis
# Assay type: functional
# Conditions: SF-268, 48 h, read-out: GI
# Method in brief: as §1
row,SMILES,inhibition of growth at 10 µM [%]
1,Cc1cnc(NC(=O)CN2CCN(c3ccccc3)CC2)s1,< 10

# Tested on: SF-539
# Experiment: Growth inhibition of human SF539 cells at 10 uM after 48 hrs by coulter counter analysis
# Assay type: functional
# Conditions: SF-539, 48 h, read-out: GI
# Method in brief: as §1
row,SMILES,inhibition of growth at 10 µM [%]
1,Cc1cnc(NC(=O)CN2CCN(c3ccccc3)CC2)s1,< 10

# Tested on: HCT-15
# Experiment: Growth inhibition of human HCT15 cells at 10 uM after 48 hrs by coulter counter analysis
# Assay type: functional
# Conditions: HCT-15, 48 h, read-out: GI
# Method in brief: as §1
row,SMILES,inhibition of growth at 10 µM [%]
1,Cc1cnc(NC(=O)CN2CCN(c3ccccc3)CC2)s1,< 10

# Tested on: HCC 2998
# Experiment: Growth inhibition of human HCC2998 cells at 10 uM after 48 hrs by coulter counter analysis
# Assay type: functional
# Conditions: HCC 2998, 48 h, read-out: GI
# Method in brief: as §1
row,SMILES,inhibition of growth at 10 µM [%]
1,Cc1cnc(NC(=O)CN2CCN(c3ccccc3)CC2)s1,< 10

# Tested on: not listed separately
# Experiment: Growth inhibition of human Hs 578T cells at 10 uM after 48 hrs by coulter counter analysis
# Assay type: functional
# Conditions: read-out: GI
# Method in brief: as §1
row,SMILES,inhibition of growth at 10 µM [%]
1,Cc1cnc(NC(=O)CN2CCN(c3ccccc3)CC2)s1,< 10

# Tested on: SW-620
# Experiment: Growth inhibition of human SW620 cells at 10 uM after 48 hrs by coulter counter analysis
# Assay type: functional
# Conditions: SW-620, 48 h, read-out: GI
# Method in brief: as §2
row,SMILES,inhibition of growth at 10 µM [%]
1,Cc1cnc(NC(=O)CN2CCN(c3ccccc3)CC2)s1,< 10
